Assay results reported in ChEMBL document CHEMBL1139934, “Synthesis and biological activity of imidazopyridine anticoccidial agents: part I” (Eur J Med Chem, 2007).
Values belong to the molecule of their own block, whether it stands above or below them.

Tests used:
Eimeria tenella [1] = experiment: Anticococcidal activity against Eimeria tenella in Chick assessed as reduction in oocyte at 25 ppm relative to control; assay type: functional; set-up: scale not given: the % may be the effect or the level left
Outline: (§1)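 Expanded Mini-Assay Coccidiosis (ExMAC) in chickens infected with E. tenella, E. acervulina, E. mitis and E. maxima. Compound given in the feed at the stated ppm. Efficacy for each species is scored 0 to 4 from the percent oocyst reduction relative to an untreated control. Where a compound was tested more than once, all values are reported.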

[2] = molecular target: cGMP-dependent protein kinase (Eimeria tenella, UniProt Q8MMZ8); experiment: Inhibition of Eimeria tenella cGMP-dependent protein kinase by Ten_K assay
Chain of cGMP-dependent protein kinase (Q8MMZ8 whole entry): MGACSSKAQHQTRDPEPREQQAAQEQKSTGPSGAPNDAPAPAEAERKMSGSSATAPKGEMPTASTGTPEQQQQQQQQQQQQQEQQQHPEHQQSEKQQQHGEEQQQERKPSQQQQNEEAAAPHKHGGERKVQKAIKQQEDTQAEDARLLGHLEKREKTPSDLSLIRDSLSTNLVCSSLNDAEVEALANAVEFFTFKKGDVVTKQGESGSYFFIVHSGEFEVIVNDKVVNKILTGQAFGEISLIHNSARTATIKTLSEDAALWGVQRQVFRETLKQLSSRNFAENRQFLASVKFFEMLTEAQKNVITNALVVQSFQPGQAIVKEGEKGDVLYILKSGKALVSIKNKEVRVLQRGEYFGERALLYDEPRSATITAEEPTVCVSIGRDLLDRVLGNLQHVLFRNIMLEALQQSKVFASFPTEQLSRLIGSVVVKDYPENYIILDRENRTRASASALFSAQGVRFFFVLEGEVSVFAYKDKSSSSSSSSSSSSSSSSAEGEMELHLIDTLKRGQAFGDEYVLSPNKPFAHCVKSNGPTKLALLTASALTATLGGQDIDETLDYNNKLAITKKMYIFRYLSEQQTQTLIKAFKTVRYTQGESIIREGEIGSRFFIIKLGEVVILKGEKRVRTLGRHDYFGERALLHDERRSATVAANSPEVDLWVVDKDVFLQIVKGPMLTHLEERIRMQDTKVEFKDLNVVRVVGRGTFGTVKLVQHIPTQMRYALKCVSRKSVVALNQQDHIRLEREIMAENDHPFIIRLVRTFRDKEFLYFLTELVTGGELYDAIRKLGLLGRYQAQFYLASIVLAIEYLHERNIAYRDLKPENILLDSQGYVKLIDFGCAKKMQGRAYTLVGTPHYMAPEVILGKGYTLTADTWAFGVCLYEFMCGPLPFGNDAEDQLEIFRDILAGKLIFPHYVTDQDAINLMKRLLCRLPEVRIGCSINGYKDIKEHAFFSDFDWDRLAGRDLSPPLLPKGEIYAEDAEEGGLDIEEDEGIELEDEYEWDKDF
Outline: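 Ten_K (Tenella Kinase) assay measuring inhibition of E. tenella PKG enzyme activity. Result expressed as the concentration giving 50% inhibition (IC50, nM). Where a compound was tested more than once, all values are reported.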

Eimeria tenella [3] = experiment: Anticococcidal activity against Eimeria tenella in Chick assessed as reduction in oocyte at 12.5 ppm relative to control; assay type: functional; set-up: scale not given: the % may be the effect or the level left; outline: as §1
Eimeria tenella [4] = experiment: Anticococcidal activity against Eimeria tenella in Chick assessed as reduction in oocyte at 6.25 ppm relative to control; assay type: functional; set-up: scale not given: the % may be the effect or the level left; outline: as §1
Eimeria acervulina [5] = experiment: Anticococcidal activity against Eimeria acervulina in Chick assessed as reduction in oocyte at 25 ppm relative to control; assay type: functional; set-up: scale not given: the % may be the effect or the level left; outline: as §1
Eimeria acervulina [6] = experiment: Anticococcidal activity against Eimeria acervulina in Chick assessed as reduction in oocyte at 12.5 ppm relative to control; assay type: functional; set-up: scale not given: the % may be the effect or the level left; outline: as §1
Eimeria acervulina [7] = experiment: Anticococcidal activity against Eimeria acervulina in Chick assessed as reduction in oocyte at 6.25 ppm relative to control; assay type: functional; set-up: scale not given: the % may be the effect or the level left; outline: as §1
Eimeria mitis [8] = experiment: Anticococcidal activity against Eimeria mitis in Chick assessed as reduction in oocyte at 25 ppm relative to control; assay type: functional; set-up: scale not given: the % may be the effect or the level left; outline: as §1
Eimeria maxima [9] = experiment: Anticococcidal activity against Eimeria maxima in Chick assessed as reduction in oocyte at 25 ppm relative to control; assay type: functional; set-up: scale not given: the % may be the effect or the level left; outline: as §1
Eimeria maxima [10] = experiment: Anticococcidal activity against Eimeria maxima in Chick assessed as reduction in oocyte at 12.5 ppm relative to control; assay type: functional; set-up: scale not given: the % may be the effect or the level left; outline: as §1
Eimeria maxima [11] = experiment: Anticococcidal activity against Eimeria maxima in Chick assessed as reduction in oocyte at 6.25 ppm relative to control; assay type: functional; set-up: scale not given: the % may be the effect or the level left; outline: as §1
Eimeria mitis [12] = experiment: Anticococcidal activity against Eimeria mitis in Chick assessed as reduction in oocyte at 12.5 ppm relative to control; assay type: functional; set-up: scale not given: the % may be the effect or the level left; outline: as §1
Eimeria mitis [13] = experiment: Anticococcidal activity against Eimeria mitis in Chick assessed as reduction in oocyte at 6.25 ppm relative to control; assay type: functional; set-up: scale not given: the % may be the effect or the level left; outline: as §1

SMILES: CN(C)Cc1ccn2c(-c3ccnc(NC(=O)C4CCC4)n3)c(-c3ccc(F)cc3)nc2c1
Activity (Eimeria tenella [1]): 80% | IC50 [2]: 0.27 nM | Activity (Eimeria tenella [3]): 80% | Activity (Eimeria tenella [4]): 80% | Activity (Eimeria acervulina [5]): 80% | Activity (Eimeria acervulina [6]): <50% | Activity (Eimeria acervulina [7]): <50% | Activity (Eimeria mitis [8]): 80% | Activity (Eimeria maxima [9]): 80% | Activity (Eimeria maxima [10]): 80% | Activity (Eimeria maxima [11]): <50% | Activity (Eimeria mitis [12]): 80% | Activity (Eimeria mitis [13]): <50%

SMILES: CN(C)Cc1ccn2c(-c3ccnc(NC4CCCC4)n3)c(-c3ccc(F)cc3)nc2c1
IC50 [2]: 0.102 nM | Activity (Eimeria tenella [3]): 80% | Activity (Eimeria tenella [4]): 80% | Activity (Eimeria acervulina [6]): 80% | Activity (Eimeria acervulina [7]): 80% | Activity (Eimeria maxima [10]): 80% | Activity (Eimeria maxima [11]): <50% | Activity (Eimeria mitis [12]): 80% | Activity (Eimeria mitis [13]): 50%

SMILES: CN(C)Cc1ccn2c(-c3ccnc(NCCCO)n3)c(-c3ccc(F)cc3)nc2c1
IC50 [2]: 0.33 nM | Activity (Eimeria tenella [3]): 80% | Activity (Eimeria tenella [4]): 80% | Activity (Eimeria acervulina [6]): 80% | Activity (Eimeria acervulina [7]): <50% | Activity (Eimeria maxima [10]): 80% | Activity (Eimeria maxima [11]): 80% | Activity (Eimeria mitis [12]): 80% | Activity (Eimeria mitis [13]): <50%

SMILES: CN(C)Cc1ccn2c(-c3ccnc(NCc4cccc(F)c4)n3)c(-c3ccc(F)cc3)nc2c1
Activity (Eimeria tenella [1]): 50% | IC50 [2]: 0.09 nM | Activity (Eimeria tenella [3]): <50% | Activity (Eimeria tenella [4]): <50% | Activity (Eimeria acervulina [5]): 80% | Activity (Eimeria acervulina [6]): 50% | Activity (Eimeria acervulina [7]): <50% | Activity (Eimeria mitis [8]): 50% | Activity (Eimeria maxima [9]): 80% | Activity (Eimeria maxima [10]): 80% | Activity (Eimeria maxima [11]): <50% | Activity (Eimeria mitis [12]): <50% | Activity (Eimeria mitis [13]): <50%

SMILES: CN(C)Cc1ccn2c(-c3ccnc(NC4CCC4)n3)c(-c3ccc(F)cc3)nc2c1
Activity (Eimeria tenella [1]): 80% | IC50 [2]: 0.22 nM | Activity (Eimeria tenella [3]): 80% | Activity (Eimeria tenella [4]): 80% | Activity (Eimeria acervulina [5]): 80% | Activity (Eimeria acervulina [6]): 80% | Activity (Eimeria acervulina [7]): <50% | Activity (Eimeria mitis [8]): 80% | Activity (Eimeria maxima [9]): 80% | Activity (Eimeria maxima [10]): 80% | Activity (Eimeria maxima [11]): 50% | Activity (Eimeria mitis [12]): 50% | Activity (Eimeria mitis [13]): <50%

SMILES: CN(C)Cc1ccn2c(-c3ccnc(NC4CC4)n3)c(-c3ccc(F)cc3)nc2c1
Activity (Eimeria tenella [1]): 80% | IC50 [2]: 0.08 nM | Activity (Eimeria tenella [3]): 80% | Activity (Eimeria tenella [4]): <50% | Activity (Eimeria acervulina [5]): 80% | Activity (Eimeria acervulina [6]): 80% | Activity (Eimeria acervulina [7]): 80% | Activity (Eimeria mitis [8]): 80% | Activity (Eimeria maxima [9]): 80% | Activity (Eimeria maxima [10]): 80% | Activity (Eimeria maxima [11]): 80% | Activity (Eimeria mitis [12]): 50% | Activity (Eimeria mitis [13]): <50%

SMILES: CN(C)Cc1ccn2c(-c3ccnc(NC4CCCCC4)n3)c(-c3ccc(F)cc3)nc2c1
Activity (Eimeria tenella [1]): 80% | IC50 [2]: 0.12 nM | Activity (Eimeria tenella [3]): 80% | Activity (Eimeria tenella [4]): 80% | Activity (Eimeria acervulina [5]): 50% | Activity (Eimeria acervulina [6]): <50% | Activity (Eimeria acervulina [7]): <50% | Activity (Eimeria mitis [8]): 80% | Activity (Eimeria maxima [9]): 80% | Activity (Eimeria maxima [10]): 80% | Activity (Eimeria maxima [11]): 80% | Activity (Eimeria mitis [12]): 50% | Activity (Eimeria mitis [13]): <50%

SMILES: COCCNc1nccc(-c2c(-c3ccc(F)cc3)nc3cc(CN(C)C)ccn23)n1
Activity (Eimeria tenella [1]): 80% | IC50 [2]: 0.25 nM | Activity (Eimeria tenella [3]): 80% | Activity (Eimeria tenella [4]): <50% | Activity (Eimeria acervulina [5]): 80% | Activity (Eimeria acervulina [6]): 80% | Activity (Eimeria acervulina [7]): <50% | Activity (Eimeria mitis [8]): <50% | Activity (Eimeria maxima [9]): 80% | Activity (Eimeria maxima [10]): 80% | Activity (Eimeria maxima [11]): 50% | Activity (Eimeria mitis [12]): <50% | Activity (Eimeria mitis [13]): <50%

SMILES: CN(C)Cc1ccn2c(-c3ccnc(NC(=O)C4CCCC4)n3)c(-c3ccc(F)cc3)nc2c1
Activity (Eimeria tenella [1]): 80% | IC50 [2]: 0.21 nM | Activity (Eimeria tenella [3]): 80% | Activity (Eimeria tenella [4]): < 50% | Activity (Eimeria acervulina [5]): 80% | Activity (Eimeria acervulina [6]): <50% | Activity (Eimeria acervulina [7]): <50% | Activity (Eimeria mitis [8]): 80% | Activity (Eimeria mitis [12]): 80% | Activity (Eimeria mitis [13]): <50%

Further lines, with some results ahead:

IC50 [2]: 0.23 nM
SMILES: CCNc1nccc(-c2c(-c3ccc(F)cc3)nc3cc(CN(C)C)ccn23)n1
Activity (Eimeria tenella [1]): 80% | Activity (Eimeria tenella [3]): 80% | Activity (Eimeria tenella [4]): <50% | Activity (Eimeria acervulina [5]): 80% | Activity (Eimeria acervulina [6]): 80% | Activity (Eimeria mitis [8]): 80% | Activity (Eimeria maxima [9]): 80% | Activity (Eimeria maxima [10]): 80% | Activity (Eimeria maxima [11]): 80% | Activity (Eimeria mitis [12]): <50% | Activity (Eimeria mitis [13]): <50%

IC50 [2]: 0.3 nM
SMILES: CCC(=O)Nc1nccc(-c2c(-c3ccc(F)cc3)nc3cc(CN(C)C)ccn23)n1
Activity (Eimeria tenella [1]): 80% | Activity (Eimeria tenella [3]): 80% | Activity (Eimeria tenella [4]): <50% | Activity (Eimeria acervulina [5]): 80% | Activity (Eimeria acervulina [6]): <50% | Activity (Eimeria acervulina [7]): <50% | Activity (Eimeria mitis [8]): 80% | Activity (Eimeria maxima [9]): 80% | Activity (Eimeria maxima [10]): 80% | Activity (Eimeria mitis [12]): <50% | Activity (Eimeria mitis [13]): <50%

IC50 [2]: 0.25 nM
SMILES: CCCCC(=O)Nc1nccc(-c2c(-c3ccc(F)cc3)nc3cc(CN(C)C)ccn23)n1
Activity (Eimeria tenella [1]): 80% | Activity (Eimeria tenella [3]): 50% | Activity (Eimeria tenella [4]): < 50% | Activity (Eimeria acervulina [5]): 80% | Activity (Eimeria acervulina [6]): 50% | Activity (Eimeria acervulina [7]): 80% | Activity (Eimeria mitis [8]): 80% | Activity (Eimeria maxima [9]): 80% | Activity (Eimeria maxima [10]): 80% | Activity (Eimeria maxima [11]): 80% | Activity (Eimeria mitis [13]): <50%

IC50 [2]: 0.3 nM
SMILES: CN(C)Cc1ccn2c(-c3ccnc(NCCO)n3)c(-c3ccc(F)cc3)nc2c1
Activity (Eimeria tenella [1]): 80% | Activity (Eimeria tenella [3]): 50% | Activity (Eimeria tenella [4]): <50% | Activity (Eimeria acervulina [5]): 80% | Activity (Eimeria acervulina [6]): <50% | Activity (Eimeria acervulina [7]): <50% | Activity (Eimeria mitis [8]): 80% | Activity (Eimeria maxima [9]): 80% | Activity (Eimeria maxima [10]): 80% | Activity (Eimeria maxima [11]): 50% | Activity (Eimeria mitis [12]): <50% | Activity (Eimeria mitis [13]): <50%

IC50 [2]: 0.63 nM
SMILES: CCCC(=O)Nc1nccc(-c2c(-c3ccc(F)cc3)nc3cc(CN(C)C)ccn23)n1
Activity (Eimeria tenella [3]): 80% | Activity (Eimeria tenella [4]): <50% | Activity (Eimeria acervulina [6]): 80% | Activity (Eimeria acervulina [7]): <50% | Activity (Eimeria maxima [10]): 80% | Activity (Eimeria maxima [11]): 80% | Activity (Eimeria mitis [12]): 80% | Activity (Eimeria mitis [13]): <50%

IC50 [2]: 0.42 nM
SMILES: CN(C)Cc1ccn2c(-c3ccnc(NC(=O)C4CC4)n3)c(-c3ccc(F)cc3)nc2c1
Activity (Eimeria tenella [1]): 80% | Activity (Eimeria tenella [3]): 80% | Activity (Eimeria tenella [4]): 50% | Activity (Eimeria acervulina [5]): 80% | Activity (Eimeria acervulina [6]): 80% | Activity (Eimeria acervulina [7]): 80% | Activity (Eimeria mitis [8]): 80% | Activity (Eimeria maxima [9]): 50% | Activity (Eimeria maxima [10]): 80% | Activity (Eimeria maxima [11]): <50% | Activity (Eimeria mitis [12]): 80% | Activity (Eimeria mitis [13]): <50%

IC50 [2]: 0.45 nM
SMILES: CN(C)Cc1ccn2c(-c3ccnc(NC=O)n3)c(-c3ccc(F)cc3)nc2c1
Activity (Eimeria tenella [3]): 80% | Activity (Eimeria tenella [4]): 80% | Activity (Eimeria acervulina [6]): 80% | Activity (Eimeria acervulina [7]): 80% | Activity (Eimeria maxima [10]): 80% | Activity (Eimeria maxima [11]): 80% | Activity (Eimeria mitis [12]): 50% | Activity (Eimeria mitis [13]): <50%
